Drawing on ChEMBL document CHEMBL2384970, “Development of peptidomimetic boronates as proteasome inhibitors” (Eur J Med Chem, 2013), this text covers inhibition, Ki and Ratio Ki for twelve compounds.

Calls of active or inactive are those of the source. No cut-off for these calls is given here.

For orientation: inhibition means how much of the control response was suppressed. Broadly, the Ki is a measure of affinity in units of concentration, obtained from inhibition or displacement. Lower therefore signals higher affinity.

Experiment [1] addresses Proteasome Macropain subunit (Homo sapiens) (UniProt P49721). Description: Inhibition of human 20S proteasome trypsin like activity using Boc-Leu-Leu-Arg-Arg-AMC as substrate at 20 uM measured over 10 mins by fluorescence assay. Particulars: in the assay text read “Boc-Leu-Arg-Arg-AMC” for “Boc-Leu-Leu-Arg-Arg-AMC”. In a few lines:
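Tryptic activity of human erythrocyte 20S proteasome at 0.0025 mg mL1, 30 °C, in 50 mM Tris pH 7.4, 50 mM NaCl, 0.5 mM EDTA, 0.03% SDS, 7.5% DMSO. Compound at […]. Boc-Leu-Arg-Arg-AMC at […]. Continuous 10-min fluorescence reading (ex 380/em 460 nm) against a DMSO control.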

In experiment [2] the target is T1, Proteasome Macropain subunit MB1 (Homo sapiens, UniProt P28074).
T1 sequence (P28074 whole entry): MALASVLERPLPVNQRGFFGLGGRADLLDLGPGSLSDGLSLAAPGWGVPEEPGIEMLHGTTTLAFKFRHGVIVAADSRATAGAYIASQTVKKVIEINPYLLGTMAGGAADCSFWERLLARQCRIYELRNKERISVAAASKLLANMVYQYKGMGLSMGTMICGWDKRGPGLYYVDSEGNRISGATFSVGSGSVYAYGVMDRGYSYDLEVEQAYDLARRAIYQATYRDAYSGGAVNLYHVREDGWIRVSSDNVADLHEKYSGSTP
Description: Inhibition of human 20S proteasome chymotrypsin like activity using Suc-Leu-Leu-Val-Tyr-AMC as substrate measured over 10 mins by fluorescence assay.

Experiment [3] deals with T2, Proteasome Macropain subunit MB1 (Homo sapiens) (UniProt P28074).
T2 sequence (whole entry): T1 sequence (P28074 whole entry)
Description: Inhibition of human 20S proteasome chymotrypsin like activity using Suc-Leu-Leu-Val-Tyr-AMC as substrate at 20 uM measured over 10 mins by fluorescence assay relative to control. A digest of the protocol:
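Screening run at a single […] inhibitor concentration against purified human erythrocyte 20S proteasome, using an equal amount of DMSO as the negative control. AMC fluorescence read at ex 380/em 460 nm continuously for 10 min.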

The species named for the next experiment is Homo sapiens. Description: Selectivity ratio of Ki for human 20S proteasome post-glutamyl peptide hydrolyzing activity to Ki for human 20S proteasome chymotrypsin like activity.
Experiment [4] in a line: Inhibition of bovine pancreatic alpha-chymotrypsin using Suc-Leu-Leu-Val-Tyr-AMC as substrate measured over 10 mins by fluorescence assay. Also on record: species or system Bos taurus. In a few lines:
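Bovine pancreatic alpha-chymotrypsin ([…] as printed) incubated at 20 °C with test compound in 50 mM Tris pH 8.0, 100 mM NaCl, 5 mM EDTA, 7.5% DMSO. Substrate at […] final. Product release followed over 10 min. Ki obtained from progress curves fitted to a 4-parameter IC50 equation and corrected for substrate.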

A further experiment addresses T3, Proteasome component C5 (Homo sapiens, UniProt P20618).
T3 sequence (P20618 whole entry): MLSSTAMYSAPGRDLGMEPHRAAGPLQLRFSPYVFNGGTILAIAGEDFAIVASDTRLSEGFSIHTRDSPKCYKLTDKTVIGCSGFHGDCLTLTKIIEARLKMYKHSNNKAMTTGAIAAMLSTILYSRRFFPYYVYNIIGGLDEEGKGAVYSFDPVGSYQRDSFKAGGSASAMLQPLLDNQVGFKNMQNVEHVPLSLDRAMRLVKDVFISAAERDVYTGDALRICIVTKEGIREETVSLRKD
Description: Inhibition of human 20S proteasome post-glutamyl peptide hydrolyzing activity using Z-Leu-Leu-Glu-AMC as substrate measured over 10 mins by fluorescence assay.

Sequence of Proteasome Macropain subunit (Homo sapiens) (P49721 whole entry): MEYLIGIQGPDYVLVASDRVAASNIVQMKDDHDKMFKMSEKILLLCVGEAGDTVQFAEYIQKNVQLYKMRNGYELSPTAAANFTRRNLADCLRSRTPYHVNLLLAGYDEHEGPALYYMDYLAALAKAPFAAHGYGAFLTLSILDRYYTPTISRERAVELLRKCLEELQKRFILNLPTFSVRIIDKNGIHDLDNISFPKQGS

`CC(C)C[C@H](NC(=O)Cn1cc(Br)c2ncccc2c1=O)B(O)O`: the inhibition entry in experiment [1] is “inactive”. Besides, in experiment [2], the affinity corresponds to a Ki of 170 nM. The inhibition in experiment [3] is > 40%.
Regarding `CCN(CC)c1ccn(CC(=O)N[C@@H](CC(C)C)B(O)O)c(=O)c1`, the Ratio Ki in the experiment listed under Homo sapiens was 5.5. Further, in experiment [1], the inhibition result is “inactive”. In experiment [2], this compound returned a Ki of 800 nM. Also, the inhibition in experiment [3] is > 40%.
Turning to `CC(C)C[C@H](NC(=O)Cn1ccc(N2CCCCC2)cc1=O)B(O)O`, the inhibition entry in experiment [1] was “inactive”. Moreover, affinity in experiment [2] was put at a Ki of 300 nM. The inhibition in experiment [3] is > 40%.
As for `CC(C)C[C@H](NC(=O)[C@H](C)n1ccc2ncccc2c1=O)B(O)O`, the Ki in experiment [4] came to 9160 nM; in experiment [2], 1340 nM. The Ratio Ki in the experiment listed under Homo sapiens was determined as 10. The inhibition result in experiment [1] was “inactive”. Further, the inhibition in experiment [3] is > 40%.
As for `CC(C)C[C@H](NC(=O)Cn1ccc(N2CCN(C)CC2)cc1=O)B(O)O`, the inhibition result in experiment [1] is “inactive”. In experiment [3], this compound gave an inhibition of 30%.
Take `CC(C)C[C@H](NC(=O)Cn1ccc(Nc2ccccc2)cc1=O)B(O)O`: the inhibition constant (Ki) in experiment [4] came to 12700 nM; in experiment [2] it was 98 nM. Also, the Ratio Ki in the experiment filed under Homo sapiens is 52. Also, in experiment [1], the inhibition entry is “inactive”. In experiment [3], the inhibition was > 40%.
In the case of `CC(C)C[C@H](NC(=O)Cn1ccccc1=O)B(O)O`, in the experiment listed under Homo sapiens, the Ratio Ki came out at 5.3. Further, the inhibition result in experiment [1] was “inactive”. In experiment [2], this compound had a Ki of 260 nM. Besides, the inhibition in experiment [3] is > 40%.
Turning to `C=CCN1CCN(c2ccn(CC(=O)N[C@@H](CC(C)C)B(O)O)c(=O)c2)CC1`, the inhibition entry in experiment [1] was “inactive”. In addition, the Ki result is “Not Active” on Proteasome component C5 and 5900 nM in experiment [2]. Further, the inhibition in experiment [3] was > 40%.
Turning to `CC(C)C[C@H](NC(=O)Cn1ccc2c(c1=O)CCCN2C)B(O)O`, the inhibition entry in experiment [1] was “inactive”. The compound also displayed a Ki in experiment [2] of 1620 nM. Also, the inhibition in experiment [3] is > 40%.
On to `CC(C)C[C@H](NC(=O)[C@H](Cc1ccccc1)NC(=O)c1cnccn1)B(O)O`, for which the inhibition in experiment [3] is > 40%.
For the compound `CC(C)C[C@H](NC(=O)Cn1ccc(N2CCOCC2)cc1=O)B(O)O`, in experiment [1], the inhibition entry was “inactive”. In experiment [2], this compound yielded a Ki of 1450 nM. In addition, the inhibition in experiment [3] was > 40%.
On the same counts, the results for `CC(C)C[C@H](NC(=O)Cn1ccc2ncccc2c1=O)B(O)O` are “inactive”, 440 nM and > 40%.
